Laboratory results reported in ChEMBL document CHEMBL1156597, “Structure-activity relationship of kahalalide F synthetic analogues” (J Med Chem, 2008).

Assays:
HeLa = assay: Cytotoxicity against human HeLa cells after 48 hrs by SRB assay; type: functional; details: for CC50: read-out: LC50 (the source's name)
Outline: (§1)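 Cells grown in RPMI 1640 with 10% FBS and penicillin/streptomycin at 37 °C and 5% CO₂, trypsinized, then seeded at 5 × 10³/well. After 18 h drug-free attachment, samples in DMSO/EtOH/PBS (0.5:0.5:99) were added for 48 h continuous exposure. Cells were fixed with cold TCA (1 h, 4 °C) and stained with SRB (10 min). Tris-solubilized stain read at 490 nm. Triplicate wells, mean ± SD; GI₅₀ derived.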

[1] = Cytotoxicity against human HeLa-APL cells after 48 hrs by SRB assay; type: functional; outline: as §1
PANC-1 = assay: Cytotoxicity against human PANC1 cells after 48 hrs by SRB assay; type: functional; details: PANC-1, 48 h; for CC50: read-out: LC50 (the source's name); outline: as §1
[2] = Cytotoxicity against human IGROV cells after 48 hrs by SRB assay; type: functional; details: for CC50: read-out: LC50 (the source's name); outline: as §1
LNCaP = assay: Cytotoxicity against human LNcaP cells after 48 hrs by SRB assay; type: functional; details: for CC50: read-out: LC50 (the source's name); outline: as §1
LoVo [3] = assay: Cytotoxicity against human LoVo cells after 48 hrs by SRB assay; type: functional; details: for CC50: read-out: LC50 (the source's name)
K562 = assay: Cytotoxicity against human K562 cells after 48 hrs by SRB assay; type: functional; details: K562, 48 h, read-out: LC50 (the source's name); outline: as §1
SK-MEL-28 = assay: Cytotoxicity against human SK-MEL-28 cells after 48 hrs by SRB assay; type: functional, cell-based; details: Homo sapiens, SK-MEL-28, 48 h; for CC50: read-out: LC50 (the source's name); outline: as §1
SK-BR-3 = assay: Cytotoxicity against human SKBR3 cells after 48 hrs by SRB assay; type: functional; details: SK-BR-3, 48 h; for GI50: read-out: GI50; for CC50: read-out: LC50 (the source's name); outline: as §1
HT-29 = assay: Cytotoxicity against human HT29 cells after 48 hrs by SRB assay; type: functional, cell-based; details: Homo sapiens, HT-29, 48 h; for CC50: read-out: LC50 (the source's name); outline: as §1
LoVo [4] = assay: Cytotoxicity against human doxorubicin resistant LoVo cells after 48 hrs by SRB assay; type: functional; details: for CC50: read-out: LC50 (the source's name); outline: as §1
[5] = Cytotoxicity against human IGROV-ET cells after 48 hrs by SRB assay; type: functional; details: for CC50: read-out: LC50 (the source's name); outline: as §1
DU-145 = assay: Cytotoxicity against human DU145 cells after 48 hrs by SRB assay; type: functional, cell-based; details: Homo sapiens, DU-145, 48 h; for CC50: read-out: LC50 (the source's name); outline: as §1
A549 = assay: Cytotoxicity against human A549 cells after 48 hrs by SRB assay; type: functional, cell-based; details: Homo sapiens, A549, 48 h; outline: as §1

Row | SMILES | GI50 (HeLa) [nM] | TGI (HeLa) [nM] | CC50 (HeLa) [nM] | GI50 [1] [nM] | LC50 (concentration giving 50% net cell kill) [1] [nM] | TGI [1] [nM] | GI50 (PANC-1) [nM] | TGI (PANC-1) [nM] | CC50 (PANC-1) [nM] | GI50 ([2]; read-out: GI50) [nM] | CC50 [2] [nM] | CC50 (LNCaP) [nM] | CC50 (LoVo [3]) [nM] | CC50 (K562) [nM] | GI50 (SK-MEL-28) [nM] | GI50 (SK-MEL-28; read-out: GI50) [nM] | CC50 (SK-MEL-28) [nM] | TGI (SK-BR-3) [nM] | GI50 (SK-BR-3) [nM] | CC50 (SK-BR-3) [nM] | other results
1 | C/C=C1\NC(=O)[C@H](Cc2ccccc2)NC(=O)[C@@H](C(C)C)NC(=O)[C@@H]([C@H](C)CC)NC(=O)[C@H](NC(=O)[C@H](NC(=O)[C@H](CCCN)NC(=O)[C@H]2CCCN2C(=O)[C@H](NC(=O)[C@H](CCC2CCCCC2)NC(=O)[C@@H](NC(=O)[C@H](NC(=O)CCCC(C)C)C(C)C)[C@@H](C)O)C(C)C)[C@H](C)CC)[C@H](C)OC(=O)[C@H](C(C)C)NC1=O | 394 | 628 | 829 | 462 | 732 | 672 | 1040 | 1380 | 1700 | 284 | 3870 | 1290 | 273 | 1850 | 467 | 329 | 626 | 267 | 234 | 230 | TGI [2]: 2940 nM; GI50 (LNCaP): 639 nM; TGI (LNCaP): 909 nM; GI50 (LoVo [3]): 240 nM; TGI (LoVo [3]): 256 nM; GI50 (HT-29): 235 nM; TGI (HT-29): 265 nM; CC50 (HT-29): 0.299 µg/mL; GI50 (LoVo [4]): 114 nM; TGI (LoVo [4]): 153 nM; CC50 (LoVo [4]): 1000 nM; GI50 [5]: 380 nM; GI50 ([5]; read-out: GI50): 377 nM; CC50 [5]: 455 nM; GI50 (DU-145): 507 nM; GI50 (DU-145; read-out: GI50): 350 nM; CC50 (DU-145): 709 nM; GI50 (A549): 233 nM; LC50 (A549): 437 nM; GI50 (A549; read-out: GI50): 186 nM
2 | C/C=C1\NC(=O)[C@H](Cc2ccccc2)NC(=O)[C@@H](C(C)C)NC(=O)[C@@H]([C@H](C)CC)NC(=O)[C@H](NC(=O)[C@H](NC(=O)[C@H](CCCNC(=O)CCOCCOCCN)NC(=O)[C@H]2CCCN2C(=O)[C@H](NC(=O)[C@@H](NC(=O)[C@@H](NC(=O)[C@H](NC(=O)CCCC(C)C)C(C)C)[C@@H](C)O)C(C)C)C(C)C)[C@H](C)CC)[C@H](C)OC(=O)[C@H](C(C)C)NC1=O | 711 | 942 | 944 | 515 | 852 | 658 | 1250 | 1060 | 1600 | 176 | 262 | 866 | 301 | 159 | 956 | 952 | 954 | 235 | 248 | 111 | GI50 [2]: 134 nM; CC50 (HT-29): 390 nM; CC50 (LoVo [4]): 29.5 nM; GI50 [5]: 287 nM; GI50 ([5]; read-out: GI50): 195 nM; CC50 [5]: 510 nM; GI50 (DU-145): 852 nM; GI50 (DU-145; read-out: GI50): 738 nM; CC50 (DU-145): 982 nM; GI50 (A549): 595 nM; LC50 (A549): 350 nM; GI50 (A549; read-out: GI50): 4920 nM
3 | C/C=C1\NC(=O)[C@H](Cc2ccccc2)NC(=O)[C@@H](C(C)C)NC(=O)[C@@H]([C@H](C)CC)NC(=O)[C@H](NC(=O)[C@H](NC(=O)[C@H](CCCNC(=O)CCCC[C@@H]2SC[C@@H]3NC(=O)N[C@@H]32)NC(=O)[C@H]2CCCN2C(=O)[C@H](NC(=O)[C@@H](NC(=O)[C@@H](NC(=O)[C@H](NC(=O)CCCC(C)C)C(C)C)[C@@H](C)O)C(C)C)C(C)C)[C@H](C)CC)[C@H](C)OC(=O)[C@H](C(C)C)NC1=O | 382 | 580 | 716 | 985 | 996 | 989 | 1990 | 2360 | 2010 | 369 | 342 | 805 | 288 | 1680 | 974 | 959 | 974 | 267 | 322 | 90.5 | GI50 [2]: 351 nM; GI50 (LNCaP): 816 nM; TGI (LNCaP): 810 nM; GI50 (LoVo [3]): 317 nM; TGI (LoVo [3]): 303 nM; GI50 (HT-29): 362 nM; TGI (HT-29): 316 nM; CC50 (HT-29): 164 nM; GI50 (LoVo [4]): 328 nM; TGI (LoVo [4]): 354 nM; CC50 (LoVo [4]): 2180 nM; GI50 [5]: 488 nM; GI50 ([5]; read-out: GI50): 618 nM; CC50 [5]: 385 nM; GI50 (DU-145): 836 nM; GI50 (DU-145; read-out: GI50): 854 nM; CC50 (DU-145): 814 nM; LC50 (A549): 128 nM
4 | C/C=C1\NC(=O)[C@H](Cc2ccccc2)NC(=O)[C@@H](C(C)C)NC(=O)[C@@H]([C@H](C)CC)NC(=O)[C@H](NC(=O)[C@H](NC(=O)[C@H](CCCN)NC(=O)[C@H]2CCCN2C(=O)[C@H](NC(=O)[C@@H](NC(=O)[C@@H](NC(=O)[C@H](NC(=O)CC[C@@H](C)CC)C(C)C)[C@@H](C)OC(=O)C(F)(F)F)C(C)C)C(C)C)[C@H](C)CC)[C@H](C)OC(=O)[C@H](C(C)C)NC1=O | 294 | 553 | 818 | 499 | 892 | 745 | 1430 | 1660 | 1660 | 287 | 508 | 1400 | 310 | 181 | 772 | 716 | 839 | 218 | 203 | 141 | GI50 [2]: 345 nM; GI50 (LNCaP): 610 nM; TGI (LNCaP): 1020 nM; GI50 (LoVo [3]): 212 nM; TGI (LoVo [3]): 257 nM; GI50 (HT-29): 241 nM; TGI (HT-29): 257 nM; CC50 (HT-29): 271 nM; GI50 (LoVo [4]): 189 nM; TGI (LoVo [4]): 222 nM; CC50 (LoVo [4]): 1400 nM; GI50 [5]: 191 nM; GI50 ([5]; read-out: GI50): 231 nM; CC50 [5]: 468 nM; GI50 (DU-145): 752 nM; GI50 (DU-145; read-out: GI50): 617 nM; CC50 (DU-145): 914 nM; GI50 (A549): 882 nM; LC50 (A549): 101 nM; GI50 (A549; read-out: GI50): 7700 nM
